The results in this text go back to ChEMBL document CHEMBL5331142, “Novel 1,4-Dihydropyridines as Specific Binders and Activators of SIRT3 Impair Cell Viability and Clonogenicity and Downregulate Hypoxia-Induced Targets in Cancer Cells” (J Med Chem, 2023).

The target of experiment [1] is T1, NAD-dependent protein deacetylase sirtuin-1 (Homo sapiens) (UniProt Q96EB6).
T1 sequence (whole entry): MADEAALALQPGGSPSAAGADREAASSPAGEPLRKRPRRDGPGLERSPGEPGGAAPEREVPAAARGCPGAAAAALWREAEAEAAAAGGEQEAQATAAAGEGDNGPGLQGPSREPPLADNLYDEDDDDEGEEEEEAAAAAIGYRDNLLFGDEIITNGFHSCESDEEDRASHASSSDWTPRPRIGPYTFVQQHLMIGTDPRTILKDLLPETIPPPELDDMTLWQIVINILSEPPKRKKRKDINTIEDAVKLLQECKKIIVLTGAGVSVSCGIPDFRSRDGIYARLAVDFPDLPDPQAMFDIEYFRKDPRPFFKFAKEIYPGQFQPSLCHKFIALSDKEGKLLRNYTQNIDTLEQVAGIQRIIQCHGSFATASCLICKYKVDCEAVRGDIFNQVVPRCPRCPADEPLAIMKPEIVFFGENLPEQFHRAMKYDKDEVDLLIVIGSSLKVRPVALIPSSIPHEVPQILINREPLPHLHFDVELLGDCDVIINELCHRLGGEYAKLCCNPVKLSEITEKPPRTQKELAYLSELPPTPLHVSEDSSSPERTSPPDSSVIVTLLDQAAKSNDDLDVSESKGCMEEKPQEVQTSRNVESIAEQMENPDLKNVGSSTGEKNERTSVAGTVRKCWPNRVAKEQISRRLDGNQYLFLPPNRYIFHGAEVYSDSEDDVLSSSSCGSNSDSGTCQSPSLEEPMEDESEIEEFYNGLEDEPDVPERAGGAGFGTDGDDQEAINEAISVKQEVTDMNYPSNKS
Nature of the experiment: Activation of N-terminal his-tagged human SIRT1 expressed in Escherichia coli at 10 uM using p53-acK381 as substrate in presence of NAD+ by NADH oxidation-coupled enzymatic assay. The essentials: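 Coupled PncA/GDH deacylation assay following NADPH oxidation to NADP+. 1.5 μM sirtuin, 50 μM substrate peptide, 100 μM NAD+, compound at 10 μM, 5% final DMSO. Isoform-specific physiological substrates: p53-acK381 (SIRT1), […] (SIRT2), ACS2-acK642 (SIRT3), CPS1-succK537 (SIRT5). Sirtuins expressed in E. coli, Ni-NTA purified, tag cleaved, then size-exclusion chromatography.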

The target in experiment [2] is T2, NAD-dependent protein deacetylase sirtuin-3, mitochondrial (Homo sapiens) (UniProt Q9NTG7).
T2 sequence (whole entry): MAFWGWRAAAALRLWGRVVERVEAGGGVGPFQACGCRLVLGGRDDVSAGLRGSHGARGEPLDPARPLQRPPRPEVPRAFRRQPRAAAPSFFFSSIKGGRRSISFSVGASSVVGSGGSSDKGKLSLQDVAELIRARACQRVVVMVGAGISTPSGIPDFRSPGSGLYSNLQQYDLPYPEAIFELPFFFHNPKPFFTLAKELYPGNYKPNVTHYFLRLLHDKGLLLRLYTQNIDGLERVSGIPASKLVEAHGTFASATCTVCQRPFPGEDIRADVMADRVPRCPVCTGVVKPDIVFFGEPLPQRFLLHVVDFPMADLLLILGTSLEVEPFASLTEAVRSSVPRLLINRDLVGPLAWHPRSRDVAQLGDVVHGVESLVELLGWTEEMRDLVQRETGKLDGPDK
Kind of experiment: Activation of human SIRT3 overexpressing in human CAL-62 cells assessed as increase in acK68-MnSOD deacetylation level at 50 uM incubated for 4 hrs by Western blot analysis assay. The experiment is classed as cell-based. As to conditions: filed as activator. The essentials: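 CAL-62 or MDA-MB-231 cells treated 4 h at 50 μM. Lysed in Tris/NaCl/EDTA/Triton buffer with protease and phosphatase inhibitors. 15 or 50 μg protein resolved by SDS-PAGE, immunoblotted for acK68- or acK122-MnSOD and total MnSOD, ECL detection. Densitometric acetyl/total ratio. SIRT3 inhibitor 3-TYP (1 μM) used as control.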
On the technique in general: Immunoblotting shows a protein as a band on a membrane.

Experiment [3] relates to CAL-62. Nature of the experiment: Anticancer activity against human CAL-62 cells assessed as reduction in cell viability at 50 uM incubated for 24 to 48 hrs under hypoxia condition by trypan blue exclusion assay. Format: functional, cell-based. To be noted: time 24-48 hrs, TDE = time-dependent effect. The essentials: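 CAL-62 cells in RPMI 1640 with 10% FBS, treated with 50 μM compound (DMSO) for 24 and 48 h. Hypoxia induced with 200 μM CoCl2, kept in the medium during treatment. Viable cells counted by 0.4% trypan blue staining on a hemocytometer.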

The test system of experiment [4] is CAL-62. Nature of the experiment: Inhibition of clonogenicity in human CAL-62 cells at 50 uM incubated for 24 to 48 hrs under normoxia condition by crystal violet staining based assay. Format: functional. As to conditions: time 24-48 hrs. In short, it runs like this:
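CAL-62 cells at 80–90% confluence treated with 50 μM compound for 24 or 48 h, in normoxia or with 200 μM CoCl2 (hypoxia). 500 cells replated per 100 mm dish and grown about 7 days. Colonies fixed in 4% formaldehyde, stained with 0.5% crystal violet, and counted.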

Experiment [5] deals with MDA-MB-231. Kind of experiment: Induction of cell death in human MDA-MB-231 cells incubated for 48 hrs under hypoxia condition by trypan blue exclusion assay. The experiment is classed as functional, cell-based. To be noted: MDA-MB-231, 48 h. The essentials:
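MDA-MB-231 cells treated at 1–50 μM for 48 h under 200 μM CoCl2 hypoxia. Dead cells scored by trypan blue on a hemocytometer, EC50 derived. Three independent experiments.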

The subject of experiment [6] is CAL-62. Nature of the experiment: Downregulation of CA-IX expression in human CAL-62 cells at 50 uM incubated for 48 hrs under hypoxia condition by Western blot analysis. The experiment is classed as functional, cell-based. In short, it runs like this: (§1)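 CAL-62 or MDA-MB-231 cells made hypoxic with 200 μM CoCl2 for 24 h, then treated with 50 μM compound for 48 h with CoCl2 retained. Lysates (15 or 50 μg protein) immunoblotted for HIF-1α, EPAS-1 or CA-IX with ACTB, ECL detection. 3-TYP (1 μM) as control.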

In experiment [7] the test system is MDA-MB-231. Nature of the experiment: Downregulation of CA-IX expression in human MDA-MB-231 cells at 50 uM incubated for 48 hrs under hypoxia condition by Western blot analysis. Format: functional, cell-based. The essentials: as §1
Experiment [8] deals with MDA-MB-231. Nature of the experiment: Downregulation of MMP2 gene expression in human MDA-MB-231 cells at 50 uM incubated for 48 hrs under hypoxia condition by qRT-PCR analysis. The experiment is classed as functional, cell-based. In short, it runs like this: (§2)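 MDA-MB-231 cells pretreated with 200 μM CoCl2 to induce hypoxia, then exposed to 50 μM compound for 48 h with CoCl2 maintained. qRT-PCR by the 2(−ΔCt) method vs DMSO control, mean ± SEM. Four independent experiments.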
(Real-time PCR tracks product formation cycle by cycle.)

Experiment [9] relates to MDA-MB-231. Kind of experiment: Downregulation of MMP9 gene expression in human MDA-MB-231 cells at 50 uM incubated for 48 hrs under hypoxia condition by qRT-PCR analysis. Format: functional, cell-based. The essentials: as §2
In experiment [10] the target is NAD-dependent protein deacylase sirtuin-5, mitochondrial (Homo sapiens) (UniProt Q9NXA8). Nature of the experiment: Activation of N-terminal his-tagged human SIRT5 (34 to 302 residues) expressed in Escherichia coli at 10 uM using p53-acK381 as substrate in presence of NAD+ by NADH oxidation-coupled enzymatic assay.

Active and inactive are the calls of the source. The rule behind the calls is not given here.

Chain of NAD-dependent protein deacylase sirtuin-5, mitochondrial (Homo sapiens) (Q9NXA8 37-310 limits assumed): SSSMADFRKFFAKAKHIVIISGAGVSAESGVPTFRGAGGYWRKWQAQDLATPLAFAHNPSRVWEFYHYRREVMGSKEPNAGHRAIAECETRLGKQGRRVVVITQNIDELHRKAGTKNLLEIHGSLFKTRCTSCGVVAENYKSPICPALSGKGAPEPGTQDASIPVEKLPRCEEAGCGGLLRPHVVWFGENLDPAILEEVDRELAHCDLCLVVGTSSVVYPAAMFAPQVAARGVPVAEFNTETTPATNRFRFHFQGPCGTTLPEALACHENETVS

For orientation: inhibition means how much of the control response was suppressed. By EC50 is commonly meant the concentration giving half of the maximal effect. Higher therefore signals weaker potency. Take `CCOC(=O)C1=CN(C(=O)c2cc(OC)cc(OC)c2)C=C(C(=O)OCC)C1c1ccccc1`: the outcome in [1] and in experiment [10] was inactive. In addition, the outcome (in [2]; in the experiment with CAL-62 [6]; with MDA-MB-231 [7]; in the experiment with MDA-MB-231 [8]; in the experiment with MDA-MB-231 [9]) was Active. The Activity entry in the experiment on CAL-62 [3] was “Tde”. The inhibition at 50 µM in the experiment with CAL-62 [4] was determined as 68%. In addition, the EC50 with MDA-MB-231 [5] turned out to be 10.7 µM.

As to `CCOC(=O)C1=CN(C(=O)c2ccc(OC)c(OC)c2)C=C(C(=O)OCC)C1c1ccccc1`, the result in experiment [1] and in experiment [10] was inactive. Also, in the experiment on CAL-62 [3], the Activity entry was “Tde”. The result in the experiment with MDA-MB-231 [8] and in the experiment on MDA-MB-231 [9] was Active.
